Experimental data: ChEMBL document CHEMBL1128478, “Structure-activity relationships of the potent combined endothelin-A/endothelin-B receptor antagonist Ac-DDip16-Leu-Asp-Ile-Ile-Trp21: development of endothelin-B receptor selective antagonists” (J Med Chem, 1995)
Where a name gives a salt, the structure may show the parent alone. Numbered stars: 1 amine (or outer) side, 2 acyl side, 3 side chain; on linkers, the order of the positions; unused ones are H or OH. Square brackets hold non-standard residues; d marks the D form. Peptide text beside a SMILES is read from it. * marks the point of attachment. Dip = N[C@H](C(=O)O)C(c1ccccc1)c1ccccc1; NHcHex = C1CCC(N*)CC1; CO = O=C([*:1])[*:2]; Propionyl = CCC(=O)*; Tfa = O=C(C(F)(F)F)*; Bz = O=C(c1ccccc1)*; Ms = CS(=O)(=O)*

Legend:
[1] = molecular target: T1, Endothelin receptor type B (Rattus norvegicus, UniProt P21451); assay: Binding affinity against endothelin B receptor rat cerebellar membranes.
T1 sequence (P21451 whole entry): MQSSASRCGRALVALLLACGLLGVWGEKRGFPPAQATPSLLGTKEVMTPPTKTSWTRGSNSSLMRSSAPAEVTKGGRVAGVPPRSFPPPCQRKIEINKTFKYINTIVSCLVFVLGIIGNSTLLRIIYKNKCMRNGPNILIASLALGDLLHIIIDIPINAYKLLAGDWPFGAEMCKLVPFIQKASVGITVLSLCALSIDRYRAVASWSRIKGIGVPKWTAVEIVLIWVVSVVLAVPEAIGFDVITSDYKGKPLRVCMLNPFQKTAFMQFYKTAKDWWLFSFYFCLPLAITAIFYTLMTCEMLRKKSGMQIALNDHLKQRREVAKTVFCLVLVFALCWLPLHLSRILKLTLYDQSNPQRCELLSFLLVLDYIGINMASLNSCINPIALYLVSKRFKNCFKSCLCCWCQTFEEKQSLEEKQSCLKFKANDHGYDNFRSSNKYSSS

[2] = molecular target: T2, Endothelin receptor type B (Homo sapiens, UniProt P24530); assay: Binding affinity measured in CHO cells stably transfected with the human endothelin B receptor; format: cell-based
T2 sequence (P24530 whole entry): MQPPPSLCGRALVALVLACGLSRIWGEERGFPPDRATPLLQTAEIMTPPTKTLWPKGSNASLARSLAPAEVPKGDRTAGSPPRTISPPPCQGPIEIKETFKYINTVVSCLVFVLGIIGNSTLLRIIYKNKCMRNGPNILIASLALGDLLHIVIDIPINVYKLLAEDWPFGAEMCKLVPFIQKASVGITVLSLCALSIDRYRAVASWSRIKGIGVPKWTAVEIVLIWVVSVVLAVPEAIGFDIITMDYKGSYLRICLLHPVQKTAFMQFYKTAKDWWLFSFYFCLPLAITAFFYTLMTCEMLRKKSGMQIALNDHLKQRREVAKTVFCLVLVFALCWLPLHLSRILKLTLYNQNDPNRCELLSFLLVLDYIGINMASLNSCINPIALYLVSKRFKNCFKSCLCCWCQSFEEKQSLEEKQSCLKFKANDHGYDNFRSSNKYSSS
Procedure, shortened: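 Membranes come from confluent CHO-K1 clones stably expressing human ETB, grown in DME/F12 with 10% FCS and G418 0.5 mg/mL. Specific binding fitted by nonlinear least squares. Triplicate points per IC50.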

[3] = Relative affinities for rat endothelin B receptor and human endothelin B receptor; design: reference not given here
[4] = Relative affinities against endothelin A receptor (rabbit) and endothelin B receptor (rat); design: reference not given here
[5] = molecular target: T1, Endothelin receptor type B; assay: Inhibition of SRTX-6c stimulated arachidonic acid release in CHO cells expressing rat ET- B receptors
[6] = molecular target: T1, Endothelin receptor type B; assay: Inhibition of SRTX-6c stimulated arachidonic acid release in CHO cells expressing recombinant rat ET- B receptors

SMILES	IC50 [1]	IC50 [2]	Ratio [3]	Ratio [4]	IC50 [5]	IC50 [6]
CC[C@H](C)[C@H](NC(=O)[C@H](CC(=O)O)NC(=O)[C@H](CCCNC(=N)N)NC(=O)[C@H](NC(C)=O)C(c1ccccc1)c1ccccc1)C(=O)N[C@H](C(=O)N[C@@H](Cc1c[nH]c2ccccc12)C(=O)O)[C@@H](C)CC	10 nM	590 nM	–	–	–	–
CC[C@H](C)[C@H](NC(=O)[C@H](CC(=O)O)NC(=O)[C@H](CCCNC(=N)N)NC(=O)[C@@H](NC(C)=O)C(c1ccccc1)c1ccccc1)C(=O)N[C@H](C(=O)N[C@@H](Cc1c[nH]c2ccccc12)C(=O)O)[C@@H](C)CC	–	–	59	–	–	–
CC[C@H](C)[C@H](NC(=O)[C@H](Cc1ccccc1)NC(=O)[C@H](CC(=O)O)NC(=O)[C@H](CC(C)C)NC(=O)[C@@H](NC(C)=O)C(c1ccccc1)c1ccccc1)C(=O)N[C@@H](Cc1c[nH]c2ccccc12)C(=O)O (Ac-[Dip]LDFIW-OH)	56 nM	900 nM	16	–	–	–
CC[C@H](C)[C@H](NC(=O)[C@H](CCC(=O)O)NC(=O)[C@H](CC(C)C)NC(=O)[C@@H](NC(C)=O)C(c1ccccc1)c1ccccc1)C(=O)N[C@H](C(=O)N[C@@H](Cc1c[nH]c2ccccc12)C(=O)O)[C@@H](C)CC (Ac-[Dip]LEIIW-OH)	19 nM	1800 nM	95	–	–	–
CC[C@H](C)[C@H](NC(=O)[C@H](Cc1ccccc1)NC(=O)[C@H](CC(C)C)NC(=O)[C@@H](NC(C)=O)C(c1ccccc1)c1ccccc1)C(=O)N[C@H](C(=O)N[C@@H](Cc1c[nH]c2ccccc12)C(=O)O)[C@@H](C)CC (Ac-[Dip]LFIIW-OH)	60 nM	> 1600 nM	17	–	–	–
CC[C@H](C)[C@H](NC(=O)[C@H](CC(=O)O)NC(=O)[C@H](CC(C)C)NC(=O)[C@@H](NC(=O)c1ccccc1)C(c1ccccc1)c1ccccc1)C(=O)N[C@H](C(=O)N[C@@H](Cc1c[nH]c2ccccc12)C(=O)O)[C@@H](C)CC (Bz-[Dip]LDIIW-OH)	30 nM	4400 nM	147	210	290 nM	–
CC[C@H](C)[C@H](NC(=O)[C@H](CC(=O)O)NC(=O)[C@H](CC(C)C)NC(=O)[C@@H](NS(C)(=O)=O)C(c1ccccc1)c1ccccc1)C(=O)N[C@H](C(=O)N[C@@H](Cc1c[nH]c2ccccc12)C(=O)O)[C@@H](C)CC (Ms-[Dip]LDIIW-OH)	260 nM	–	–	2.1	–	1300 nM
CCC(=O)N[C@H](C(=O)N[C@@H](CC(C)C)C(=O)N[C@@H](CC(=O)O)C(=O)N[C@H](C(=O)N[C@H](C(=O)N[C@@H](Cc1c[nH]c2ccccc12)C(=O)O)[C@@H](C)CC)[C@@H](C)CC)C(c1ccccc1)c1ccccc1 (Propionyl-[Dip]LDIIW-OH)	260 nM	–	–	3.8	220 nM	–
CC[C@H](C)[C@H](NC(=O)[C@H](CC(=O)O)NC(=O)[C@H](CC(C)C)NC(=O)[C@@H](NC(=O)C(F)(F)F)C(c1ccccc1)c1ccccc1)C(=O)N[C@H](C(=O)N[C@@H](Cc1c[nH]c2ccccc12)C(=O)O)[C@@H](C)CC (Tfa-[Dip]LDIIW-OH)	600 nM	–	–	0.42	290 nM	–
CC[C@H](C)[C@H](NC(=O)[C@H](CCCCN)NC(=O)[C@H](CC(C)C)NC(=O)C(NC(C)=O)C(c1ccccc1)c1ccccc1)C(=O)N[C@H](C(=O)N[C@@H](Cc1c[nH]c2ccccc12)C(=O)O)[C@@H](C)CC (single isomer, unassigned)	–	> 10000 nM	–	–	–	–
CC[C@H](C)[C@H](NC(=O)[C@H](CC(=O)O)NC(=O)[C@H](CC(C)C)NC(=O)[C@@H](NC(=O)NC)C(c1ccccc1)c1ccccc1)C(=O)N[C@H](C(=O)N[C@@H](Cc1c[nH]c2ccccc12)C(=O)O)[C@@H](C)CC ({NHMe-CO}-[Dip]LDIIW-OH)	140 nM	–	–	6.1	20 nM	–
CC[C@H](C)[C@H](NC(=O)[C@H](CC(=O)O)NC(=O)[C@H](CC(C)C)NC(=O)[C@@H](NC(=O)NC1CCCCC1)C(c1ccccc1)c1ccccc1)C(=O)N[C@H](C(=O)N[C@@H](Cc1c[nH]c2ccccc12)C(=O)O)[C@@H](C)CC ({NHcHex-CO}-[Dip]LDIIW-OH)	68 nM	–	–	29.4	210 nM	–
